One compound from ChEMBL document CHEMBL4402601, “Discovery of a Silicon-Containing Pan-Genotype Hepatitis C Virus NS5A Inhibitor” (J Med Chem, 2020) can be followed below.

The test system of data set [1] is Hepatitis C virus. Put plainly: Antiviral activity against Hepatitis C virus subtype 6a subgenomic replicon expressing NS5A infected in human HuH7 cells assessed as reduction in viral replication incubated for 3 days by luciferase reporter gene assay. Type of data set: functional, organism-based, Hepacivirus hominis. Particulars: Huh-7, 72 h. In outline:
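HCV replicon cell assay; inhibition of replication read as decrease in luciferase signal. Percent inhibition computed at each compound concentration; EC50 (pM) from nonlinear regression fit to a 4-parameter logistic equation. Values are means of triplicate wells, with each experiment run at least twice.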

Data set [2] relates to Hepatitis C virus. Put plainly: Antiviral activity against Hepatitis C virus subtype 1a H77 subgenomic replicon expressing NS5A Q30K mutant infected in human HuH7 cells assessed as reduction in viral replication incubated for 3 days by luciferase reporter gene assay. Type of data set: functional, organism-based, Hepacivirus hominis. To be noted: subtype 1a H77, Huh-7, 72 h. In outline: (§1)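 NS5A resistance-associated variants introduced into GT1a-H77 or GT1b-Con1 replicons. In transient assays, each variant replicon was electroporated into a Huh-7-derived cell line. Inhibition measured as drop in luciferase signal. Percent inhibition computed per concentration; EC50 from 4-parameter logistic nonlinear fit. Fold resistance is variant EC50 relative to the matching reference replicon.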

Data set [3] concerns Hepatitis C virus. Put plainly: Antiviral activity against Hepatitis C virus subtype 1a H77 subgenomic replicon expressing NS5A Y93H mutant infected in human HuH7 cells assessed as reduction in viral replication incubated for 3 days by luciferase reporter gene assay. Type of data set: functional, organism-based, Hepacivirus hominis. Particulars: subtype 1a H77, Huh-7, 72 h. The gist of the method: as §1

The subject of data set [4] is Hepatitis C virus. The experiment in a line: Antiviral activity against Hepatitis C virus subtype 1a H77 subgenomic replicon expressing NS5A Y93C mutant infected in human HuH7 cells assessed as reduction in viral replication incubated for 3 days by luciferase reporter gene assay. Type of data set: functional, organism-based, Hepacivirus hominis. To be noted: subtype 1a H77, Huh-7, 72 h. In outline: as §1

Data set [5] deals with Hepatitis C virus. Put plainly: Resistance index, ratio of EC50 for Hepatitis C virus subtype 1a H77 subgenomic replicon expressing NS5A Y93H mutant infected in human HuH7 cells to EC50 for Hepatitis C virus subtype 1a H77 subgenomic replicon expressing NS5A infected in human HuH7 cells. Type of data set: functional, Hepacivirus hominis.
The nature of data set [6]: Metabolic stability in mouse liver microsomes assessed as compound remaining at 1 uM incubated for 60 mins by UPLC-MS/MS analysis. Type of data set: ADME, Microsome. To be noted: read-out: Stability. In outline: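 Pooled mouse, rat or human liver microsomes (0.5 mg/mL) with 1 μM compound, 1 mM NADPH, 5 mM MgCl₂ and 100 mM potassium phosphate pH 7.4. Pre-incubated 5 min at 37 °C, started with NADPH, then run 60 min at 37 °C. Quenched with ice-cold acetonitrile containing internal standard; parent remaining measured by UPLC-MS/MS.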

A short description of data set [7]: Half life in mouse at 2 mg/kg, iv by UPLC-MS/MS analysis. Particulars: in vivo. Type of data set: ADME, organism-based. The gist of the method:
(§2)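 Overnight-fasted mice dosed iv once at 2 mg/kg. Vehicle was 2:2:96 (v/v) alcohol : Tween 80 : glucose injection diluted 2.5 times with 10% glucose injection. Plasma concentration measured by UPLC-MS/MS.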

Data set [8] can be described thus: AUClast in mouse at 2 mg/kg, iv by UPLC-MS/MS analysis. Type of data set: ADME, organism-based. Particulars: in vivo. In outline: as §2
A short description of data set [9]: Cmax in mouse at 10 mg/kg, po by UPLC-MS/MS analysis. Type of data set: ADME, organism-based. To be noted: in vivo. Also on record: dose 10 mg/kg, route oral. In outline: (§3)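 Overnight-fasted mice given a single 10 mg/kg oral dose in 2:2:96 (v/v) alcohol : Tween 80 : glucose injection. Plasma levels by UPLC-MS/MS. Bioavailability derived against a 2 mg/kg iv arm using the same formulation diluted 2.5 times with 10% glucose injection.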

A short description of data set [10]: AUClast in mouse at 10 mg/kg, po by UPLC-MS/MS analysis. Type of data set: ADME, organism-based. Particulars: in vivo. The gist of the method: as §3
A short description of data set [11]: Cmax in dog at 5 mg/kg, po by UPLC-MS/MS analysis. Type of data set: ADME, organism-based, Canis lupus familiaris. Also noted: dose 5 mg/kg, route oral. Particulars: in vivo.
The nature of data set [12]: AUC (0 to 48 hrs) in dog at 5 mg/kg, po by UPLC-MS/MS analysis. Type of data set: ADME, organism-based, Canis lupus familiaris. Also noted: time < 48 hr, dose 5 mg/kg, route oral. To be noted: in vivo.
Data set [13] can be described thus: AUC (0 to infinity) in dog at 5 mg/kg, po by UPLC-MS/MS analysis. Type of data set: ADME, organism-based, Canis lupus familiaris. Also on record: dose 5 mg/kg, route oral, time infinity. Particulars: in vivo.
Data set [14] in a line: MRT in dog at 5 mg/kg, po by UPLC-MS/MS analysis. Type of data set: ADME, organism-based, Canis lupus familiaris. To be noted: in vivo.
Data set [15] can be described thus: Drug distribution in mouse plasma at 10 mg/kg, po incubated for 3 hrs by UPLC-MS/MS analysis. Type of data set: ADME, organism-based. In outline: (§4)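 Oral dosing in mice and rats; compound measured in plasma and liver by UPLC-MS/MS at each time point, n = 3 (mean ± SD). LPR is mean liver concentration divided by mean plasma concentration.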
A short description of data set [16]: Drug distribution in mouse liver at 10 mg/kg, po incubated for 3 hrs by UPLC-MS/MS analysis. Type of data set: ADME, organism-based. Particulars: read-out: Drug uptake. The gist of the method:
as §4

A short description of data set [17]: Ratio of drug distribution in mouse liver to drug distribution in mouse plasma measured after 24 hrs by UPLC-MS/MS analysis. Type of data set: ADME, cell-free. In outline: as §4
Data set [18] can be described thus: Ratio of drug distribution in rat liver to drug distribution in rat plasma measured after 8 hrs by UPLC-MS/MS analysis. Type of data set: ADME, cell-free. In outline:
as §4

As for `COC(=O)N[C@H](C(=O)N1CCC[C@H]1C(=O)Nc1ccc([C@@H]2CC[C@@H](c3ccc(NC(=O)[C@@H]4CCCN4C(=O)[C@@H](NC(=O)OC)[C@@H](C)OC)cc3)N2c2cc(F)c(N3CC[Si](C)(C)CC3)c(F)c2)cc1)[C@@H](C)OC`, the EC50 is 0.017 nM in the data set with Hepatitis C virus [1], 0.0375 nM in the data set on Hepatitis C virus [2], greater than 1 nM with Hepatitis C virus [3] and greater than 0.25 nM in the data set on Hepatitis C virus [4]. In addition, the “Ratio EC50” value in the data set on Hepatitis C virus [5] is reported as greater than 833. Moreover, the remaining at 1 h, 1 µM in [6] was 60.4%. This compound also showed a half-life in [7] of 732 min. The figures for the AUClast in data set [8] and in data set [10] were 17863 ng/hr.ml and 6446 ng/hr.ml, respectively. The values for the Cmax in data set [9] and in data set [11] were 454 ng/mL and 395 ng/mL, respectively. The AUC in data set [12] was 8020 ng·h/mL; in [13] it was 10100 ng·h/mL. The compound also showed an MRT in data set [14] of 17.5 h. Moreover, the concentration at 3 h came out at 308 ng/mL in [15] and 1580 ng/g in data set [16]. Further, the Kp at 24 h in data set [17] was 17.9. Also, the Kp at 8 h in [18] worked out at 10.7.
